Experimental data from ChEMBL document CHEMBL4049407, “Positional Scanning Identifies the Molecular Determinants of a High Affinity Multi-Leucine Inhibitor for Furin and PACE4” (J Med Chem, 2017).
Calls of active or inactive are those of the source. How the calls were made is not given here. Peptide text beside a SMILES is read from it. * marks the point of attachment. NH(4-amidinobenzyl) = N=C(N)c1ccc(CN*)cc1

Tests used:
[1] = biological target: T1, Proprotein convertase subtilisin/kexin type 6 (Homo sapiens, UniProt P29122); assay: Inhibition of recombinant human PACE4 expressed in drosophila S2 cells using pyrGlu-Arg-Thr-Lys-Arg-7-amido-4-methylcoumarin as substrate after 60 mins by spectrofluorometry method; type: cell-based
T1 sequence (P29122 whole entry): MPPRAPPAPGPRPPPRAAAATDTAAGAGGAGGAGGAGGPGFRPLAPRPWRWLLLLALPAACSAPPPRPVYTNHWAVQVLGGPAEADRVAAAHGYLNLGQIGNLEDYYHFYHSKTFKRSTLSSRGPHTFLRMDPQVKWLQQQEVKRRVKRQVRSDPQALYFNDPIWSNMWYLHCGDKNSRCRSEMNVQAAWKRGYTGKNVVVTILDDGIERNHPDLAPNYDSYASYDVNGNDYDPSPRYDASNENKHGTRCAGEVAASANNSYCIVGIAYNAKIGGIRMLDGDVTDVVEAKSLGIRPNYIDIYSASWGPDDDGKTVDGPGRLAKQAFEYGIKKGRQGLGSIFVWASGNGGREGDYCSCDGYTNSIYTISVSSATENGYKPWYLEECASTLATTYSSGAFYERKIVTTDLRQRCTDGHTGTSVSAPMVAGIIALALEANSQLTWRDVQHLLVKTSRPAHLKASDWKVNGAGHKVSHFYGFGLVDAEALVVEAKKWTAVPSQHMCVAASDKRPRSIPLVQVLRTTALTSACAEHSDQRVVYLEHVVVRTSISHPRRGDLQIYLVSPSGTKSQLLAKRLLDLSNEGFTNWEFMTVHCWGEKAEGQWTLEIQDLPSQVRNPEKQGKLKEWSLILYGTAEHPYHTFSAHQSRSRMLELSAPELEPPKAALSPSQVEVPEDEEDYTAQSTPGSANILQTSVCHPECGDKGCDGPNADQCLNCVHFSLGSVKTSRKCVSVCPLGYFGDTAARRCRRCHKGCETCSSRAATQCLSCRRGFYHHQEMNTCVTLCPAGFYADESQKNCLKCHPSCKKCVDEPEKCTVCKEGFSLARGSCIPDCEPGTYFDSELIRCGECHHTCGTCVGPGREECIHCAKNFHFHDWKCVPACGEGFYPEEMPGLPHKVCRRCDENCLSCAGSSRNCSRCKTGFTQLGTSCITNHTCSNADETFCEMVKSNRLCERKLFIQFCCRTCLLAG
Summary of the method: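 Human recombinant purified PACE4 at 2 units/100 µL (20.18 nM), in 20 mM BisTris pH 6.5, 1 mM CaCl2, 1.8 mg/mL BSA. Substrate 100 µM, KM 4.035 µM. Inhibitor 1 nM to 10 µM; 60 min at 37°C. Fluorescence ex 370 / em 460 nm. Ki by Morrison tight-binding equation; three independent experiments, mean ± SD.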

Furin = Furin (Homo sapiens, UniProt P09958); assay: Inhibition of recombinant human furin expressed in drosophila S2 cells using pyrGlu-Arg-Thr-Lys-Arg-7-amido-4-methylcoumarin as substrate after 60 mins by spectrofluorometry method; type: cell-based
Summary of the method: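 Human recombinant purified furin at 2 units/100 µL (0.54 nM), in 100 mM HEPES pH 7.5, 1 mM CaCl2, 1 mM β-mercaptoethanol, 1.8 mg/mL BSA. His-containing peptides run instead in 20 mM BisTris pH 6.5 with the same additives. Substrate 100 µM, KM 5.04 µM. Inhibitor 1 nM to 10 µM; 60 min at 37°C. Fluorescence ex 370 / em 460 nm. Ki by Morrison equation; triplicate experiments, mean ± SD.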

Homo sapiens = species: Homo sapiens; assay: Selectivity index, ratio of Ki for recombinant human furin expressed in drosophila S2 cells to Ki for recombinant human PACE4 expressed in drosophila S2 cells; type: cell-based
Summary of the method: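 Ratio Ki(furin)/Ki(PACE4). […] PACE4 buffer was BisTris pH 6.5; furin buffer was HEPES pH 7.5, or BisTris pH 6.5 for His peptides. Ki fitted by Morrison equation from three independent experiments.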

DU-145 = assay: Antiproliferative activity against human DU145 cells assessed as reduction in metabolic activity at 25 to 100 uM after 72 hrs by MTT assay; type: functional, cell-based
Summary of the method: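 First-pass MTT screen of each library peptide on DU145 cells (RPMI 1640, 5% FBS, 1500 cells/well, poly-L-lysine plates). Peptides added 24 h after seeding at 25, 50 and 100 µM in fresh serum medium for 72 h. MTT 1 mg/mL for 4 h; 2-propanol HCl solubilisation. Activity normalised to water vehicle. Mean ± SEM of at least two independent experiments.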

Chain of Furin (P09958 whole entry): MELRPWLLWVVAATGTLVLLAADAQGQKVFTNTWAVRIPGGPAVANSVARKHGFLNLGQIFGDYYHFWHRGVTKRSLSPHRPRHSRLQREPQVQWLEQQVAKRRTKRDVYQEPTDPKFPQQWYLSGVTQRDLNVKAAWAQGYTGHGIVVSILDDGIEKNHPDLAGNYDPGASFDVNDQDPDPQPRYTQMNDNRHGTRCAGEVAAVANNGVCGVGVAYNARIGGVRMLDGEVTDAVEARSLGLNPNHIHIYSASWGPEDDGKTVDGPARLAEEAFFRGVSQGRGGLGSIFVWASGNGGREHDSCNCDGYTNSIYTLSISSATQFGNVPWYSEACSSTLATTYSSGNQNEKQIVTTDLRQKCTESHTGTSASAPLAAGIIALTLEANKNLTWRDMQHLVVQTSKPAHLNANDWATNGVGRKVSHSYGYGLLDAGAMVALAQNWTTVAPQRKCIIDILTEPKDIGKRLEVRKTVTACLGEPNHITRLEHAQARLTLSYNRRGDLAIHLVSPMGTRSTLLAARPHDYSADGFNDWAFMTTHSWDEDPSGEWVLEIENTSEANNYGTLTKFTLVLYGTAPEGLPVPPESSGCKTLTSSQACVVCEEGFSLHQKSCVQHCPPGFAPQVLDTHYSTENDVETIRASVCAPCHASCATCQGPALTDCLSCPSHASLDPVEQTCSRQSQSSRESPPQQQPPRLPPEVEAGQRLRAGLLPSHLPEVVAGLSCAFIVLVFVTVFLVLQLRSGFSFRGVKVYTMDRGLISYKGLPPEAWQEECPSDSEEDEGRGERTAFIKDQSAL

| Ki [1] | Ki (Furin) | Compound | Ratio Ki (Homo sapiens) | Activity (DU-145) |
| --- | --- | --- | --- | --- |
| 2.8 nM | 8 nM | CC(=O)N[C@@H](CC(C)C)C(=O)N[C@@H](CC(C)C)C(=O)N[C@@H](CC(C)C)C(=O)N[C@@H](Cc1c[nH]c2ccccc12)C(=O)N[C@@H](CCCNC(=N)N)C(=O)N[C@H](C(=O)N[C@@H](CCCCN)C(=O)NCc1ccc(C(=N)N)cc1)C(C)C (Ac-LLLWRVK-{NH(4-amidinobenzyl)}) | 2.9 | inactive |
| 2 nM | 3.1 nM | CC(=O)N[C@@H](CC(C)C)C(=O)N[C@@H](CC(C)C)C(=O)N[C@@H](CC(C)C)C(=O)N[C@@H](Cc1ccc(O)cc1)C(=O)N[C@@H](CCCNC(=N)N)C(=O)N[C@H](C(=O)N[C@@H](CCCCN)C(=O)NCc1ccc(C(=N)N)cc1)C(C)C (Ac-LLLYRVK-{NH(4-amidinobenzyl)}) | 1.6 | inactive |
| 28 nM | 18 nM | CSCC[C@H](NC(=O)[C@H](CC(C)C)NC(=O)[C@H](CC(C)C)NC(C)=O)C(=O)N[C@@H](CC(C)C)C(=O)N[C@@H](CCCNC(=N)N)C(=O)N[C@H](C(=O)N[C@@H](CCCCN)C(=O)NCc1ccc(C(=N)N)cc1)C(C)C (Ac-LLMLRVK-{NH(4-amidinobenzyl)}) | 0.6 | inactive |
| 18 nM | 13 nM | CC(=O)N[C@@H](CC(C)C)C(=O)N[C@@H](CC(C)C)C(=O)N[C@@H](CC(N)=O)C(=O)N[C@@H](CC(C)C)C(=O)N[C@@H](CCCNC(=N)N)C(=O)N[C@H](C(=O)N[C@@H](CCCCN)C(=O)NCc1ccc(C(=N)N)cc1)C(C)C (Ac-LLNLRVK-{NH(4-amidinobenzyl)}) | 0.7 | inactive |
| 4 nM | 1.4 nM | CC(=O)N[C@@H](CC(C)C)C(=O)N[C@@H](CC(C)C)C(=O)N1CCC[C@H]1C(=O)N[C@@H](CC(C)C)C(=O)N[C@@H](CCCNC(=N)N)C(=O)N[C@H](C(=O)N[C@@H](CCCCN)C(=O)NCc1ccc(C(=N)N)cc1)C(C)C (Ac-LLPLRVK-{NH(4-amidinobenzyl)}) | 0.4 | inactive |
| 4.1 nM | 5 nM | CC(=O)N[C@@H](CC(C)C)C(=O)N[C@@H](CC(C)C)C(=O)N[C@@H](CCC(N)=O)C(=O)N[C@@H](CC(C)C)C(=O)N[C@@H](CCCNC(=N)N)C(=O)N[C@H](C(=O)N[C@@H](CCCCN)C(=O)NCc1ccc(C(=N)N)cc1)C(C)C (Ac-LLQLRVK-{NH(4-amidinobenzyl)}) | 1.2 | inactive |
| 0.9 nM | 0.5 nM | CC(=O)N[C@@H](CC(C)C)C(=O)N[C@@H](CC(C)C)C(=O)N[C@@H](CCCNC(=N)N)C(=O)N[C@@H](CC(C)C)C(=O)N[C@@H](CCCNC(=N)N)C(=O)N[C@H](C(=O)N[C@@H](CCCCN)C(=O)NCc1ccc(C(=N)N)cc1)C(C)C (Ac-LLRLRVK-{NH(4-amidinobenzyl)}) | 0.6 | inactive |
| 36 nM | 15 nM | CC(=O)N[C@@H](CC(C)C)C(=O)N[C@@H](CC(C)C)C(=O)N[C@@H](CO)C(=O)N[C@@H](CC(C)C)C(=O)N[C@@H](CCCNC(=N)N)C(=O)N[C@H](C(=O)N[C@@H](CCCCN)C(=O)NCc1ccc(C(=N)N)cc1)C(C)C (Ac-LLSLRVK-{NH(4-amidinobenzyl)}) | 0.4 | inactive |
| 39 nM | 18 nM | CC(=O)N[C@@H](CC(C)C)C(=O)N[C@@H](CC(C)C)C(=O)N[C@H](C(=O)N[C@@H](CC(C)C)C(=O)N[C@@H](CCCNC(=N)N)C(=O)N[C@H](C(=O)N[C@@H](CCCCN)C(=O)NCc1ccc(C(=N)N)cc1)C(C)C)[C@@H](C)O (Ac-LLTLRVK-{NH(4-amidinobenzyl)}) | 0.5 | inactive |
| 4 nM | 3 nM | CC(=O)N[C@@H](CC(C)C)C(=O)N[C@@H](CC(C)C)C(=O)N[C@H](C(=O)N[C@@H](CC(C)C)C(=O)N[C@@H](CCCNC(=N)N)C(=O)N[C@H](C(=O)N[C@@H](CCCCN)C(=O)NCc1ccc(C(=N)N)cc1)C(C)C)C(C)C (Ac-LLVLRVK-{NH(4-amidinobenzyl)}) | 0.8 | inactive |
| 44 nM | 36 nM | CC(=O)N[C@@H](CC(C)C)C(=O)N[C@@H](CC(C)C)C(=O)N[C@@H](Cc1c[nH]c2ccccc12)C(=O)N[C@@H](CC(C)C)C(=O)N[C@@H](CCCNC(=N)N)C(=O)N[C@H](C(=O)N[C@@H](CCCCN)C(=O)NCc1ccc(C(=N)N)cc1)C(C)C (Ac-LLWLRVK-{NH(4-amidinobenzyl)}) | 0.8 | inactive |
| 5 nM | 3 nM | CSCC[C@H](NC(=O)[C@H](CC(C)C)NC(C)=O)C(=O)N[C@@H](CC(C)C)C(=O)N[C@@H](CC(C)C)C(=O)N[C@@H](CCCNC(=N)N)C(=O)N[C@H](C(=O)N[C@@H](CCCCN)C(=O)NCc1ccc(C(=N)N)cc1)C(C)C (Ac-LMLLRVK-{NH(4-amidinobenzyl)}) | 0.6 | inactive |
| 4 nM | 1 nM | CC(=O)N[C@@H](CC(C)C)C(=O)N[C@@H](CC(N)=O)C(=O)N[C@@H](CC(C)C)C(=O)N[C@@H](CC(C)C)C(=O)N[C@@H](CCCNC(=N)N)C(=O)N[C@H](C(=O)N[C@@H](CCCCN)C(=O)NCc1ccc(C(=N)N)cc1)C(C)C (Ac-LNLLRVK-{NH(4-amidinobenzyl)}) | 0.3 | inactive |
| 1 nM | 1.5 nM | CC(=O)N[C@@H](CC(C)C)C(=O)N1CCC[C@H]1C(=O)N[C@@H](CC(C)C)C(=O)N[C@@H](CC(C)C)C(=O)N[C@@H](CCCNC(=N)N)C(=O)N[C@H](C(=O)N[C@@H](CCCCN)C(=O)NCc1ccc(C(=N)N)cc1)C(C)C (Ac-LPLLRVK-{NH(4-amidinobenzyl)}) | 1.5 | inactive |
| 3 nM | 2.3 nM | CC(=O)N[C@@H](CC(C)C)C(=O)N[C@@H](CCC(N)=O)C(=O)N[C@@H](CC(C)C)C(=O)N[C@@H](CC(C)C)C(=O)N[C@@H](CCCNC(=N)N)C(=O)N[C@H](C(=O)N[C@@H](CCCCN)C(=O)NCc1ccc(C(=N)N)cc1)C(C)C (Ac-LQLLRVK-{NH(4-amidinobenzyl)}) | 0.8 | inactive |
| 0.4 nM | 0.5 nM | CC(=O)N[C@@H](CC(C)C)C(=O)N[C@@H](CCCNC(=N)N)C(=O)N[C@@H](CC(C)C)C(=O)N[C@@H](CC(C)C)C(=O)N[C@@H](CCCNC(=N)N)C(=O)N[C@H](C(=O)N[C@@H](CCCCN)C(=O)NCc1ccc(C(=N)N)cc1)C(C)C (Ac-LRLLRVK-{NH(4-amidinobenzyl)}) | 1.3 | inactive |
| 2 nM | 2.6 nM | CC(=O)N[C@@H](CC(C)C)C(=O)N[C@@H](CO)C(=O)N[C@@H](CC(C)C)C(=O)N[C@@H](CC(C)C)C(=O)N[C@@H](CCCNC(=N)N)C(=O)N[C@H](C(=O)N[C@@H](CCCCN)C(=O)NCc1ccc(C(=N)N)cc1)C(C)C (Ac-LSLLRVK-{NH(4-amidinobenzyl)}) | 1.3 | inactive |
